Assay results gathered from unrelated publications.
Compare with care: the assays were run in different laboratories.
Target: Protein kinase C eta type (PRKCH, Homo sapiens, UniProt P24723)

Compound	test	conditions	endpoint	value
C[C@@H]1CCN(c2nccc(-c3cnn4ncccc34)n2)C1	binding	1 µM	remaining binding	83%
CCCS(=O)(=O)Nc1ccc(F)c(C(=O)c2c[nH]c3ncc(-c4ccc(Cl)cc4)cc23)c1F	enzyme activity, inhibitor	1 µM	inhibition	< 10%
Cc1sc(C(=O)NC2COC2)cc1-n1cc(NC(=O)Nc2c(F)cccc2Cl)cn1	enzyme activity, inhibitor	10 µM	remaining activity	91.6%
COc1cc(Cl)c(C(=O)N[C@@H](CN[C@H]2CC[C@@H](N)CC2)Cc2ccc(C#N)cc2)cc1-c1ccc(CN[C@H](C)c2ccc(C)cc2)o1	enzyme activity, inhibitor	1 µM	remaining activity	104%
CNCc1ccccc1-c1csc([C@H](C)Nc2nc(C)nc3cc(OC)c(OC)cc23)c1	cell-free assay, competition with immobilised ligand	1 µM	remaining binding	100%
CCCOc1ccc(OC)c(F)c1C(=O)c1ccc(C(=O)N[C@@H]2CNC[C@H]2NC(=O)c2ccc3[nH]ncc3c2)cc1	enzyme activity, inhibitor	10 µM	remaining activity	16%
Nc1ncnc2occ(-c3ccc(NC(=O)Nc4cc(C(F)(F)F)ccc4F)cc3)c12	cell-free assay	20 µM	remaining signal	64%
O=C(Nc1cnn(-c2csc(C(=O)NC3COC3)c2)c1)Nc1c(F)cccc1Cl	enzyme activity, inhibitor	5 µM	remaining activity	99%
CC(=O)c1c(NS(C)(=O)=O)c2cc(-c3ccc(Cl)cc3)c(-c3ccc(Cl)cc3Cl)nc2n(C)c1=O	cell-free assay, competition with immobilised ligand	1 µM	remaining binding	91%
Cn1cncc1C1=CN(c2ncnc3[nH]cnc23)CCS1	enzyme activity, inhibitor, radiometric	2 µM	inhibition	83.6%
CN1CCN(c2cnc3c(C4CCN(C(=O)c5ccc(OC(F)(F)F)cc5N)CC4)ncnc3c2)CC1	cell-free assay, competition with immobilised ligand	1 µM	remaining binding	86%
CCN(CC)CCNC(=O)c1c(C)[nH]c(/C=C2\C(=O)Nc3ccc(F)cc32)c1C	enzyme activity, inhibitor	10 µM	inhibition	4%
Cc1cnc(NC2CCOCC2)nc1-n1cnc(C(=O)NC(CN)c2cc(F)cc(Cl)c2)c1 (stereo not shown)	enzyme activity, inhibitor, radiometric	1 µM	remaining activity	100%
CN1CC(Oc2cnc(C#N)cc2-c2ccn3nc(NC(=O)C4CC4)cc3c2)C1	enzyme activity, inhibitor	1 µM	inhibition	-11%
CS(=O)(=O)NCC[C@H](NC(=O)c1cncc2c1cnn2-c1ccc(F)cc1)c1ccnc(S(C)(=O)=O)c1	cell-free assay, competition with immobilised ligand	1 µM	remaining binding	80%
COc1cc2ncnc(Nc3ccc(Oc4ccccc4)cc3C)c2cc1OC	enzyme activity, inhibitor	1 µM	inhibition	7%
CC(C)(O)[C@H]1CC[C@H](Nc2ccc3ncc(-c4cccc(C(F)(F)F)c4)n3n2)CC1	enzyme activity, inhibitor	1 µM	remaining activity	97.2%
CNC(=O)Nc1ccc2c(c1)[C@@]1(CC2)OC(=O)N(CC(=O)N(Cc2ccc(F)cc2)[C@@H](C)C(F)(F)F)C1=O	cell-free assay, competition with immobilised ligand	1 µM	remaining binding	87%
Cn1cnc(Br)c1C1=CN(c2ncnc3[nH]cnc23)CCS1	enzyme activity, inhibitor, radiometric	2 µM	inhibition	91.8%
